Key:
Nakaseomyces glabratus = assay: Anti-fungal activity against drug-resistant Candida glabrata after 48 hrs by broth microdilution method; type: functional
Summary of the method: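 Clinical resistant C. glabrata isolate, stored frozen in glycerol and subcultured twice on Sabouraud dextrose agar. CLSI broth microdilution in RPMI 1640 (glutamine, no bicarbonate) buffered to pH 7.0 with MOPS. Inoculum from 24 h subcultures, final 0.5 to 2.5 x10^3 cfu/mL. DMSO-dissolved compounds in twofold dilutions, 35 C for 48 h. MIC is the lowest concentration giving complete visual growth inhibition; fluconazole reference read at about 80% inhibition.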

Candida albicans [1] = assay: Anti-fungal activity against Candida albicans ATCC 90028 after 48 hrs by broth microdilution method; type: functional; settings: ATCC 90028, 48 h
Summary of the method: (§1)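 CLSI broth microdilution in RPMI 1640 (with glutamine, without bicarbonate) buffered to pH 7.0 with MOPS. Inoculum was prepared from 24 h Sabouraud dextrose agar subcultures, final 0.5 to 2.5 10^3 cfu/mL. Twofold dilutions were made from DMSO stocks. Incubated 35 °C for 48 h. MIC was the lowest concentration with no visible growth; for the fluconazole reference, MIC was taken at about 80% growth inhibition versus control.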

Staphylococcus aureus = assay: Antibacterial activity against Staphylococcus aureus ATCC 29213 after 18 to 24 hrs by broth microdilution method; type: functional
Summary of the method: (§2)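 CLSI broth microdilution in Mueller Hinton broth, with inoculum from 24 h Mueller Hinton agar subcultures, final about 5 10^5 cfu/mL. Compounds were dissolved in DMSO and tested as twofold dilutions in wells. Plates were incubated at 35 °C for 18–24 h. MIC was read as the lowest concentration completely inhibiting visible growth. Ciprofloxacin was the reference.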

Candida albicans [2] = assay: Antibiofilm activity against Candida albicans SC5314 after 24 hrs by spectrophotometric method; type: functional
Summary of the method: (§3)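 Biofilms were grown on Calgary device pegs from a 10^6 cfu/mL inoculum for 24 h at 37 °C. Pegs were rinsed in saline, then challenged with twofold dilutions for 24 h at 35 °C. Biofilm was recovered by 5 min sonication into RPMI 1640 with 2% glucose and incubated overnight. OD was read at 550 nm plus visual turbidity. MBEC was the lowest concentration preventing regrowth. MBIC was the minimum concentration preventing initial biofilm formation, judged by visual turbidity.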

Pseudomonas aeruginosa = assay: Antibacterial activity against Pseudomonas aeruginosa ATCC 27853 after 18 to 24 hrs by broth microdilution method; type: functional; summary of the method: as §2
[3] = Cytotoxicity against human U937 cells assessed as cell viability at 10 to 100 ug/ml after 48 hrs by MTT assay relative to control; type: cell-based, U-937; settings: read-out: Activity
Summary of the method: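 U937 human monocytic cells, 4 10^3 per well in RPMI-1640 with 10% FBS, L-glutamine, penicillin and streptomycin, at 37 °C and 5% CO2. Compounds in DMSO were added at five final concentrations for 48 h, in triplicate. MTT was added for 4 h, formazan was dissolved overnight in SDS/23% DMF, and OD was read at 570 nm. Results are % reduction in viable cells versus control.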

Candida parapsilosis = assay: Anti-fungal activity against Candida parapsilosis ATCC 90018 after 48 hrs by broth microdilution method; type: functional; settings: Lodderomyces parapsilosis, ATCC 90018, 48 h; summary of the method: as §1
Pichia kudriavzevii = assay: Anti-fungal activity against Candida krusei ATCC 6258 after 48 hrs by broth microdilution method; type: functional; settings: ATCC 6258, 48 h; summary of the method: as §1
Enterococcus faecalis = assay: Antibacterial activity against Enterococcus faecalis ATCC 29212 after 18 to 24 hrs by broth microdilution method; type: functional; summary of the method: as §2
Candida albicans [4] = assay: Antibiofilm activity against Candida albicans SC5314 after 24 hrs by turbidity assay; type: functional; summary of the method: as §3
Escherichia coli = assay: Antibacterial activity against Escherichia coli ATCC 25922 after 18 to 24 hrs by broth microdilution method; type: functional; summary of the method: as §2

C/C=C/C=C/C(=O)OC(Cn1ccnc1)c1ccc(Cl)cc1.Cl (stereo not drawn)
MIC (Nakaseomyces glabratus): 4 µg/mL
MIC (Candida albicans [1]): 0.5 µg/mL
MIC (Staphylococcus aureus): 16 µg/mL
MBEC (Candida albicans [2]): 1024 µg/mL
MIC (Pseudomonas aeruginosa): 256 µg/mL
viability at 48 h [3]: 70 to 80%
MIC (Candida parapsilosis): 1 µg/mL
MIC (Pichia kudriavzevii): 8 µg/mL
MIC (Enterococcus faecalis): 128 µg/mL
MBIC (Candida albicans [4]): 8 µg/mL
MIC (Escherichia coli): 512 µg/mL

Cl.O=C(/C=C/c1ccccc1)OC(Cn1ccnc1)c1ccccc1 (stereo not drawn)
MIC (Nakaseomyces glabratus): 8 µg/mL
MIC (Candida albicans [1]): 1 µg/mL
MIC (Staphylococcus aureus): 8 µg/mL
MBEC (Candida albicans [2]): 1024 µg/mL
MIC (Pseudomonas aeruginosa): 256 µg/mL
viability at 48 h [3]: 70 to 80%
MIC (Candida parapsilosis): 1 µg/mL
MIC (Pichia kudriavzevii): 16 µg/mL
MIC (Enterococcus faecalis): 64 µg/mL
MBIC (Candida albicans [4]): 8 µg/mL
MIC (Escherichia coli): 512 µg/mL

Cl.O=C(OC(Cn1ccnc1)c1ccc(Cl)cc1)c1ccc(-c2ccccc2)cc1 (stereo not drawn)
MIC (Nakaseomyces glabratus): 4 µg/mL
MIC (Candida albicans [1]): 0.25 µg/mL
MIC (Staphylococcus aureus): 512 µg/mL
MBEC (Candida albicans [2]): 512 µg/mL
MIC (Pseudomonas aeruginosa): 256 µg/mL
viability at 48 h [3]: 70 to 80%
MIC (Candida parapsilosis): 0.25 µg/mL
MIC (Pichia kudriavzevii): 4 µg/mL
MIC (Enterococcus faecalis): 256 µg/mL
MBIC (Candida albicans [4]): 4 µg/mL
MIC (Escherichia coli): 512 µg/mL

Source: ChEMBL document CHEMBL4049392, “New azole derivatives showing antimicrobial effects and their mechanism of antifungal activity by molecular modeling studies” (Eur J Med Chem, 2017)
